High-throughput results (PubChem)
CCR6 antagonist: CCR6 receptor antagonists, primary screen, cell-based, CHO-K1, luminescence, beta-arrestin, uHTS; C-C chemokine receptor type 6 (Homo sapiens), P51684; CHO-K1 CCR6 PathHunter beta-arrestin, CCL20-stimulated; inhibition, % at 20 µM; actives 0.49% (n = 340,000);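 active means compounds whose inhibition of the agonist-driven luminescence signal at 20 µM reaches about 50%, limit read from the data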;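 further: cells stimulated with CCL20 at 14 nM final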
Target sequence (P51684 whole entry, looked up): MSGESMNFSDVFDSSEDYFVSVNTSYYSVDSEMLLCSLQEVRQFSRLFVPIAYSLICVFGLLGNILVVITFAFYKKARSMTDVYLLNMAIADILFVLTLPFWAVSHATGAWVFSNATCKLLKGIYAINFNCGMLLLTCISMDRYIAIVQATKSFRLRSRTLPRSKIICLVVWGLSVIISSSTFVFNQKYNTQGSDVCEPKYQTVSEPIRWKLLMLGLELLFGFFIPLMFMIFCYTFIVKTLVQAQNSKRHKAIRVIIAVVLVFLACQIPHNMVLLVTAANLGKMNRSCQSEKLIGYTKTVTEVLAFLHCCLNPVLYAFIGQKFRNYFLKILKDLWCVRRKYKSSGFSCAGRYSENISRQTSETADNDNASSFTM
EBI2 antag: EBI2 receptor antagonists, beta-arrestin recruitment, primary screen, cell-based, luminescence, 7a,25-OHC stimulation, uHTS; G-protein coupled receptor 183 (Homo sapiens), P32249; 7a,25-OHC stimulated; inhibition, % at 5 µM; actives 0.81% (n = 360,000); AID 651636, 2012; in the data active means inhibition above about 38%;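 further: enzyme fragment complementation signal reports receptor beta-arrestin coupling in cells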
Target sequence (P32249 whole entry, looked up, the tested form may be a part): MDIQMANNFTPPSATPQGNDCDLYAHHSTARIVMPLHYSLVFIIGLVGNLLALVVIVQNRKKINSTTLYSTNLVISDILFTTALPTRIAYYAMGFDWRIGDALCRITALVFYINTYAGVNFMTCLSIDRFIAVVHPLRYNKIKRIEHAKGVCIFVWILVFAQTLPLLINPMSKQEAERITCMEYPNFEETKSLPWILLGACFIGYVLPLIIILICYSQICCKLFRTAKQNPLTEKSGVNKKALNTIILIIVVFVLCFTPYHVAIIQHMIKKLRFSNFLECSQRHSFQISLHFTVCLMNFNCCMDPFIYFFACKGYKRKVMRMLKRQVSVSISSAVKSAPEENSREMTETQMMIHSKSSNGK
APJ antagonist: antagonists of human apelin receptor APJ, primary screen, CHO-K1 cells, beta-arrestin complementation, luminescence. P35414. AID 2521, 2010. inhibition, % at 20 µM. actives 0.32% (n = 330,000);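 active means inhibition above about 40% at 20 µM, limit read from the data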;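 further: cells challenged with 10 nM apelin-13 agonist together with compound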
CXCR6 block: CXCR6 receptor inhibitors, primary screen, cell-based, beta-arrestin, luminescence, CHO-K1 PathHunter, 1536-well. C-X-C chemokine receptor type 6 (Homo sapiens), O00574. inhibition, % at 20 µM. actives 0.36% (n = 360,000). AID 602244, 2012; in the data active means inhibition above about 34%, passing the limit was not always enough;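 further: antagonist mode with CXCL16 agonist at 10 nM final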
APJ agonist: agonists of human apelin receptor APJ, primary screen, CHO-K1 cells, PathHunter beta-arrestin, luminescence. P35414. 0% DMSO wells, 100% apelin. activation, % at 20 µM. actives 0.11% (n = 330,000);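 active means activation more than six SD over the plate average, tested at 20 µM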
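Assay system – PathHunter CHO-K1 APJ (AGTRL-1) beta-arrestin reporter cells · Compound – one dose, 20 µM compound, 1% DMSO · Timing – compound 90 min 25 °C, reagent 1 h · Measured by – luminescence from split beta-galactosidase complementation, Galacton Star/Emerald II substrate · Measure – beta-arrestin recruitment to APJ as agonist activity, luminescent signal · Benchmarks – DMSO vs Apelin-13 10 nM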
Of the large screens only hits and unclear results are named; the others gave an inactive call. In the library only some 1.5% were active in any assay of this set; here they are far more common.

C#CCn1c2ccccc2c(=O)n1CCOc1ccccc1OC	none (no result: CCR6 antagonist, APJ antagonist, CXCR6 block, APJ agonist)
CC(=O)Nc1cc(-c2cccnc2)cn2c(-c3ccc(F)cc3)cnc12	none (no result: CCR6 antagonist, APJ antagonist, APJ agonist)
O=C(Nc1nc(-c2cc(F)ccc2F)cs1)c1ccccn1	CCR6 antagonist 65, APJ antagonist 68, CXCR6 block 41
O=C1c2ccccc2-c2nnc(-c3ccc(F)cc3)cc21	EBI2 antag 48.0
O=c1ccc(N=Nc2ccccc2)ccc1O	CCR6 antagonist 66 (no result: APJ antagonist, APJ agonist)
CN1CCN(C2=C(Cl)C(=O)C(c3cnc(N4CCCCC4)s3)=C(Cl)C2=O)CC1	CCR6 antagonist 74
O=C(/C=C/c1cccnc1)/C=C/c1cccnc1	CCR6 antagonist 59 (no result: APJ antagonist, APJ agonist)
CCN1/C(=C\C=C2\C(=O)N(c3ccccc3)C(=S)N2C)Sc2ccccc21	CCR6 antagonist 63, CXCR6 block 40 (no result: APJ antagonist, APJ agonist)
COc1cccc(C(O)c2nc(-c3cccc(C(F)(F)F)c3)cs2)c1 (configuration not stated)	none (no result: CCR6 antagonist, APJ antagonist, APJ agonist)
O=C(Nc1cc(S(=O)(=O)Nc2ccc(Cl)cc2)ccc1N1CCCCC1)c1ccc(F)cc1	none
COc1ccccc1Cc1c(-c2cccc(Cl)c2)nc2ccc(Br)cn12	none (no result: CCR6 antagonist, APJ antagonist, APJ agonist)
CC(C)Cc1nc2oc3c(N4CCN(CCO)CC4)ncnc3c2c2c1CCCC2	EBI2 antag 51
O=C(Nc1cc(C(F)(F)F)ccc1F)C1Cc2c(-c3ccccc3Oc3ccccc3)ccnc2O1 (configuration not stated)	none (no result: CCR6 antagonist, APJ antagonist, APJ agonist)
CCOc1ccccc1C(=O)NC(C(=O)OCn1nnc2ccccc2c1=O)C(C)C (configuration not stated)	none (no result: CCR6 antagonist, APJ antagonist, APJ agonist)
Cc1ccc(S(=O)(=O)N2[C@H](CC(=O)c3cccs3)OC[C@@H]2C(C)C)cc1	none (no result: CCR6 antagonist, APJ antagonist, CXCR6 block, APJ agonist)
Cc1ccc(-c2nnc(N3CCN(C(=O)CN4C(=O)c5ccccc5C4=O)CC3)c3ccccc23)cc1	none
C=C(C)C(=O)Oc1ccc(N=Nc2ccc(C)cc2)ccc1=O	CCR6 antagonist 92, CXCR6 block 65 (no result: APJ antagonist, APJ agonist)
O=C(NC(=S)Nc1ccc(C(=O)N2CCOCC2)cc1)c1ccc([N+](=O)[O-])cc1	CCR6 antagonist 63
COc1ccc(N2CCN(c3oc(COc4ccccc4Cl)nc3C#N)CC2)cc1	none
CCCNC(=S)N1CCN(C(c2ccccc2)c2ccccc2)CC1	none
CN1CCCCC1(C)C(=O)NCc1cc(Cl)ccc1F (configuration not stated)	none (no result: CCR6 antagonist, APJ antagonist, APJ agonist)
O=C1Nc2ccc(Br)cc2/C1=N\N=C\C1=C(N2CCOCC2)C(=C/c2ccccc2)/CC1	CCR6 antagonist 55, CXCR6 block 41 (no result: APJ antagonist, APJ agonist)
Cc1c(N2C(=O)/C(=C\c3ccccc3O)SC2=S)c(=O)n(-c2ccccc2)n1C	none
COc1cc(NS(=O)(=O)c2ccc(NC(C)=O)cc2)nc(OC)n1	none
CC1(C)c2[nH]c3ccccc3c2C[C@@H]2C(=O)N(Cc3ccc(F)cc3)C(=O)N21	none
CCc1ccc(C2C(C#N)=C(N)C(C#N)(C#N)C3=CCC(C(C)(C)C)CC32)cc1 (configuration not stated)	CCR6 antagonist 68, CXCR6 block 42
CN1CCN(C(=O)c2cnn(-c3ccccc3)c2NC(=O)c2ccccc2)CC1	none
CCCN(CCC)C(=O)c1cc([N+](=O)[O-])cc2c1-c1ccc([N+](=O)[O-])cc1C2=C(C#N)C#N	CCR6 antagonist 66 (no result: EBI2 antag, CXCR6 block)
O=C1C(Cl)=C(Nc2ccc3cn[nH]c3c2)C(=O)c2ccccc21	CCR6 antagonist 78, CXCR6 block 56 (no result: APJ antagonist, APJ agonist)
Nn1cnc2c(ncn2C2OC(CO)C(O)C2O)c1=O (configuration not stated)	none (no result: CCR6 antagonist, APJ antagonist, APJ agonist)
Cc1cccc2c1c1ccc3c(c1n2C)C(=O)C=CC3=O	CCR6 antagonist 89, CXCR6 block 44 (no result: APJ antagonist, APJ agonist)
CC(C)N=c1cc2n(-c3ccc(Cl)cc3)c3ccccc3nc-2cc1Nc1ccc(Cl)cc1	APJ antagonist 67, CXCR6 block 46
CC1=NOC(=O)/C1=C\c1ccc(-c2ccc(Br)cc2)o1	CCR6 antagonist 76, CXCR6 block 41 (no result: APJ antagonist, APJ agonist)
COC(=O)N/N=C/c1ccc(OS(=O)(=O)c2ccc(C)cc2)c(OC)c1	none
CC(C)(C)c1ccc(SC2=C[C@@]3(O)CC[C@@H](O)[C@@](Sc4ccc(C(C)(C)C)cc4)(C2=O)[C@H]3O)cc1	none (no result: CCR6 antagonist, APJ antagonist, APJ agonist)
O=C(OCn1ncc(Br)c(Br)c1=O)c1ccc(F)cc1	EBI2 antag 50, CXCR6 block 47
Cc1ccc(Cc2cnc(N3C(=N)SC(c4ccccc4)C3=O)s2)cc1 (configuration not stated)	CCR6 antagonist 61.7
O=C1CSC(=S)N1/N=C/C=C/c1ccccc1	CXCR6 block 46
O=C(COC(=O)/C=C/c1cccs1)NC(=O)Cc1ccccc1	none
COc1cc(OC)cc(-c2nc3ccccc3c(=O)n2OC(=O)c2ccc(C)c(C)c2)c1	APJ agonist 11
N#Cc1c(N)n(-c2ccc(N)cc2)c2nc3ccccc3nc12	none
O=C(CCC(=O)OCC(=O)c1ccc([N+](=O)[O-])cc1)Nc1ccccc1Cl	none
CCCOc1ccc(C(=O)NNC(=S)NC(C)=O)cc1	none
C[C@H]1CN([C@@H](C)CO)S(=O)(=O)c2ccc(C#Cc3ccccn3)cc2O[C@@H]1CN(C)C(=O)C1CC1	none (no result: CCR6 antagonist, APJ antagonist, APJ agonist)
Cc1[nH]n(-c2nc(-c3ccc(Cl)cc3)cs2)c(=O)c1N=Nc1ccc(O)cc1	EBI2 antag 51
Cc1cc(Cl)ccc1N=c1ssnc1Cl	EBI2 antag 38.4
CCN1/C(=C\C=C2\C(=O)N(C)C(=S)N2C)Sc2ccccc21	APJ agonist 19
CS(=O)(=O)c1ccc(S(=O)CC(=O)Oc2ccc(Cl)cc2)c([N+](=O)[O-])c1 (configuration not stated)	CCR6 antagonist 61 (no result: EBI2 antag, CXCR6 block)
COc1cccc(C(=O)NC(=S)Nc2ccc([N+](=O)[O-])cc2C)c1	none
N#C/C(=C\c1cccc([N+](=O)[O-])c1)C(=O)NCc1ccc(Cl)cc1	CXCR6 block 65 (no result: CCR6 antagonist, APJ antagonist, APJ agonist)
N#C/C(=C(/O)c1ccc([N+](=O)[O-])s1)c1nc2ccccc2[nH]1	CCR6 antagonist 63
CCCC(=O)N1CCC1(C)C(=O)NS(=O)(=O)c1cc2c(cc1C)CCCS2(=O)=O (configuration not stated)	none (no result: CCR6 antagonist, APJ antagonist, APJ agonist)
C/C(CCC12CC3CC(CC(C3)C1)C2)=N\NC(N)=S	CCR6 antagonist 57.1
CCc1nc2ccc(C(=O)Nc3cccc(OC)c3)cn2c1N(CC)Cc1cccc(Br)c1	none (no result: CCR6 antagonist, APJ antagonist, APJ agonist)
CCOC(=O)c1c(N2C(=O)C=CC2=O)sc(C)c1C	CXCR6 block 61 (no result: CCR6 antagonist)
Cc1cc(C)nc(Nc2nc(C(N)CCc3ccccc3)cs2)n1 (configuration not stated)	none (no result: CCR6 antagonist, APJ antagonist, APJ agonist)
O=C(C=Cc1ccccc1)CC(c1ccccc1)N1CCOCC1 (configuration not stated)	EBI2 antag 48 (no result: APJ antagonist, APJ agonist)
Cc1ccc(/C=N/NC(=O)CSc2nnc(-c3ccc(Cl)cc3)n2-c2ccccc2)o1	none
CCN(CC)c1ccc(NC2=C(Cl)C(=O)c3ccccc3C2=O)cc1	CCR6 antagonist 57 (no result: APJ antagonist, APJ agonist)
